Experiment [1] deals with HL-60. The experiment is described as follows: Cytotoxicity against human HL60 cells after 72 hrs by MTT assay. Type of experiment: functional, cell-based. The conditions noted are these: HL-60, 72 h. In short, it runs like this: (§1)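 Exponentially growing cells were seeded at 3.5 × 10⁵ cells/ml (adherent EJ) or 1 × 10⁵ cells/ml (suspension HL-60), grown 24 h, then exposed continuously for 72 h. Drugs came from fresh DMSO stocks diluted in medium to ≤0.5% final DMSO, with eight wells per concentration. MTT (10 mg/ml PBS stock) was added for 4 h at 37 °C, formazan dissolved in 5% HCOOH/2-propanol, and read at 580 nm. IC50 was taken from a sigmoidal non-linear fit of survival as % of untreated control.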

The nature of experiment [2]: Cytotoxicity against human […] cells after 72 hrs by MTT assay. Type of experiment: functional, cell-based. A digest of the protocol: as §1
Experiment [3] concerns Strongylocentrotus purpuratus. The experiment is described as follows: Inhibition of Strongylocentrotus purpuratus embryos cleavage at 10 uM. Type of experiment: functional.

On to `CCOC(=O)C(C(C)=O)C(c1ccc(O)c(O)c1)c1c(O)c2ccccc2oc1=O` (stereo not drawn), for which the figures for the IC50 in experiment [1] and in experiment [2] were 35.1 µM and 116 µM, respectively.

`CCOC(=O)C(C(C)=O)C(c1ccc(C(=O)O)cc1)c1c(O)c2ccccc2oc1=O` (stereo not drawn): the IC50 in experiment [1] and in experiment [2] was above 200 µM throughout.

Regarding `CCOC(=O)C(C(C)=O)C(c1cccc([N+](=O)[O-])c1)c1c(O)c2ccccc2oc1=O` (stereo not drawn), the IC50 – broadly, the midpoint of a concentration-inhibition curve – was 90.8 µM in experiment [1] and 172 µM in experiment [2]. Take `CCOC(=O)C(C(C)=O)C(c1ccc([N+](=O)[O-])cc1)c1c(O)c2ccccc2oc1=O` (stereo not drawn): the IC50 in experiment [1] and in experiment [2] was above 200 µM each time.

For `CCOC(=O)C(C(C)=O)C(c1ccc(O)cc1)c1c(O)c2ccccc2oc1=O` (stereo not drawn), the IC50 in experiment [1] and in experiment [2] was above 200 µM in each case. Turning to `O=c1oc2ccccc2c(O)c1Cc1c(O)c2ccccc2oc1=O` [DICUMAROL], the inhibition (as a rule, the change of the read-out against control, counted positive when it falls) at 10 µM in experiment [3] worked out at 50%. For `N[C@@H](Cc1ccc(N(CCCl)CCCl)cc1)C(=O)O` [MELPHALAN], the values for the IC50 in experiment [1] and in experiment [2] were 11.4 µM and 22.1 µM, respectively.
